{"source": "paper PMC4828309", "about": "(European journal of immunology, 2016)", "molecules": {"B1": {"name": "Alexa Fluor 488-labeled N-acetylated CLIP peptide (peptide)", "peptide": "Ac-VSK(Alexa Fluor 488)MRMATPLLMQ"}}, "key": {"DQ2-8 [1]": {"system": "DQ2-8", "experiment": "Peptide elution and HPLC-MS/MS, DQ2-8", "design": "species or system human", "conditions": "293T DQ2-8+Ii+DM, 2 independent experiments", "how_it_was_run": "(§1)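 About 1×10^9 sorted, stably transduced 293T cells expressing DQ+Ii or DQ+Ii+DM were lysed. DQ was captured with anti-DQ mAb SPVL3 on protein A beads. Bound peptides were eluted, separated by HPLC and sequenced by HPLC-MS/MS. Nested Ii-derived peptides were assigned to the CLIP1 core or the CLIP2 register. Results come from 2 independent experiments.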"}, "DQ1 [2]": {"system": "DQ1", "experiment": "Peptide elution and HPLC-MS/MS, DQ1", "design": "species or system human", "how_it_was_run": "as §1"}, "DQ2 [3]": {"system": "DQ2", "experiment": "Peptide elution and HPLC-MS/MS, DQ2", "design": "species or system human", "conditions": "293T DQ2+Ii+DM, 2 independent experiments", "how_it_was_run": "as §1"}, "DQ8-2 [4]": {"system": "DQ8-2", "experiment": "Peptide elution and HPLC-MS/MS, DQ8-2", "design": "species or system human", "conditions": "293T DQ8-2+Ii+DM, 2 independent experiments", "how_it_was_run": "as §1"}, "DQ8 [5]": {"system": "DQ8", "experiment": "Peptide elution and HPLC-MS/MS, DQ8", "design": "species or system human", "conditions": "293T DQ8+Ii+DM, 2 independent experiments", "how_it_was_run": "as §1"}, "DQ molecules": {"system": "DQ molecules", "experiment": "Peptide elution and HPLC-MS/MS, several DQ molecules reported together", "design": "species or system human", "how_it_was_run": "as §1"}, "sDQ6": {"system": "sDQ6", "experiment": "FP assay of CLIP dissociation from sDQ6", "format": "binding, human", "conditions": "50 nM sDQ6-^488CLIP, sDM 0 to 2000 nM, 37°C, pH 5.0", "how_it_was_run": "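sDQ6 secreted by lentivirus-transduced 293T cells, purified by His-resin then anti-DQ affinity, and thrombin-cleaved overnight. It was loaded with Alexa 488-labelled CLIP (1:5) plus 100 nM sDM for 3 h at 37°C in pH 5.0 citrate-phosphate/NaCl/Tween buffer, then spin-desalted. 50 nM complex, 0–2000 nM sDM and 100 μM unlabelled CLIP1 were read by FP at 37°C. FP was normalised to free-peptide background; rate enhancement was expressed relative to no-DM rate.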"}, "[6]": {"system": "DQ2 with Gly at position 53", "conditions": "ref [22]; cited from earlier work"}, "DQ8 βT89G": {"system": "DQ8 βT89G", "experiment": "Cell surface CLIP by flow cytometry, 293T cells expressing DQ8 βT89G mutant", "format": "cell-based, human", "conditions": "293T + Ii, with vs without DM; βT89G disrupts one H-bond; CLIP/DQ ratio"}, "DQ alleles in T2 cells": {"system": "DQ alleles in T2 cells", "format": "cell-based, human", "conditions": "T2 lymphoblastoid cells, absence or presence of HLA-DM, flow cytometry", "how_it_was_run": "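Human B-cell hybrid T2 line (endogenous Ii, MHC class II region deleted) expressing each DQ allele with or without HLA-DM. Cells surface-stained with PerCP-Cy5.5 anti-CLIP (Cer.CLIP1) and biotinylated anti-DQ (SPVL3) detected by streptavidin-APC or -PE-Cy7, alongside isotype-matched controls. Analysed by flow cytometry.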"}, "DQ8 βE86A": {"system": "DQ8 βE86A", "experiment": "Cell surface CLIP by flow cytometry, 293T cells expressing DQ8 βE86A mutant", "format": "cell-based, human", "conditions": "293T + Ii, with vs without DM; βE86A disrupts two H-bonds; CLIP/DQ ratio"}, "DQ8 [7]": {"system": "DQ8", "experiment": "Cell surface CLIP by flow cytometry, 293T cells expressing DQ8", "format": "cell-based, human", "how_it_was_run": "(§2)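 Human 293T cells (no endogenous Ii, DM or DQ) were lentivirally transduced with full-length DQ α/β (T2A-linked, GFP vector), Ii, and DM (mCherry vector). They were sorted for GFP, DQ and mCherry. Surface staining used PerCP-Cy5.5 Cer.CLIP1 and biotinylated SPVL3 anti-DQ with streptavidin-APC or -PE-Cy7. Gating was on matched GFP/mCherry levels. Read-outs were MFI and the CLIP/DQ MFI ratio with vs without DM, from 3 independent experiments, mean + SD.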"}, "DQ2-8 [8]": {"system": "DQ2-8", "experiment": "Cell surface CLIP by flow cytometry, 293T cells expressing DQ2-8 trans-dimer", "format": "cell-based, human", "how_it_was_run": "as §2"}, "DQ1 [9]": {"system": "DQ1", "experiment": "Cell surface CLIP by flow cytometry, 293T cells expressing DQ1", "format": "cell-based, human", "conditions": "293T DQ1, even in the absence of DM, CerCLIP.1 mAb", "how_it_was_run": "as §2"}, "DQ6 [10]": {"system": "DQ6", "experiment": "Cell surface CLIP by flow cytometry, 293T cells expressing DQ6", "format": "cell-based, human", "conditions": "CerCLIP.1 mAb", "how_it_was_run": "as §2"}, "DQ8-2 [11]": {"system": "DQ8-2", "experiment": "Cell surface CLIP by flow cytometry, 293T cells expressing DQ8-2 trans-dimer", "format": "cell-based, human", "how_it_was_run": "as §2"}, "DQ6 [12]": {"system": "DQ6", "experiment": "Peptide elution and HPLC-MS/MS, DQ6", "design": "species or system human", "conditions": "293T DQ6+Ii+DM, 2 independent experiments", "how_it_was_run": "as §1"}, "DQ2 [13]": {"system": "DQ2", "experiment": "Cell surface CLIP by flow cytometry, 293T cells expressing DQ2", "format": "cell-based, human", "how_it_was_run": "as §2"}, "[14]": {"biological_target": "soluble recombinant HLA-DQ8 (human)", "experiment": "fluorescence polarisation"}, "[15]": {"biological_target": "soluble recombinant HLA-DQ6 (human)", "experiment": "fluorescence polarisation"}}, "note": "Entries after “also recorded” stand apart in the source; their conditions may differ. No end group written: not given here.", "data": [{"molecule": "LPKPPKPVSKMRMATPLLMQA [CLIP1]", "values": [{"measurement": "CLIP1 in peptide eluate, with DM", "setting": "DQ2-8 [1]", "result": "detected"}, {"measurement": "CLIP peptides in eluate, no DM", "setting": "DQ1 [2]; 293T DQ1+Ii without DM", "result": "detected"}, {"measurement": "CLIP peptides in eluate, with DM", "setting": "DQ1 [2]; 293T DQ1+Ii+DM", "result": "not in samples co-expressing DM"}, {"measurement": "CLIP1 in peptide eluate, with DM", "setting": "DQ2 [3]", "result": "detected"}, {"measurement": "CLIP1 in peptide eluate, with DM", "setting": "DQ8-2 [4]", "result": "detected"}, {"measurement": "CLIP1 in peptide eluate, with DM", "setting": "DQ8 [5]", "result": "detected"}]}, {"molecule": "PSSGLGVTKQDLGPVPM [CLIPc, reference compound]", "values": [{"measurement": "CLIPc detection in eluates", "setting": "DQ molecules; DQ samples from 293T cells", "result": "detected by HPLC-MS/MS from all of the samples (DQ2, DQ2-8 and DQ8-2), except DQ8"}]}, {"molecule": "DM: non-classical MHC protein HLA-DM catalyzing CLIP release and peptide exchange", "values": [{"measurement": "Dissociation rate versus DM concentration", "setting": "sDQ6", "result": "Peptide dissociation rates increased with increasing DM concentration; also recorded: rates appeared to saturate with increasing DM concentration"}, {"measurement": "DM sensitivity after Gly insertion at α53 of DQ2", "setting": "[6]", "result": "restored DM sensitivity; also recorded: marked increase in DM-mediated rate enhancement in the dissociation of a DQ2 binding peptide"}, {"measurement": "Change in DM sensitivity of DQ8 mutant", "setting": "DQ8 βT89G", "result": "little change in DM sensitivity"}, {"measurement": "DM editing of CLIP in T2 cells", "setting": "DQ alleles in T2 cells", "result": "DQ2 and DQ2-8 were less sensitive to DM than DQ8"}, {"measurement": "Change in DM sensitivity of DQ8 mutant", "setting": "DQ8 βE86A", "result": "partially restore sensitivity to DM"}, {"measurement": "Hierarchy of DM sensitivity among DQ molecules", "setting": "DQ8 [7]; 293T DQ+Ii+DM, DQ8 compared with DQ2-8, DQ2, DQ8-2", "result": "DQ8 being the least sensitive, followed by DQ2-8, DQ2, and DQ8-2"}]}, {"molecule": "CLIP: Class II associated invariant chain peptide; Ii-derived, endogenous on DQ-expressing cells (Ac-VSK(Alexa Fluor 488)MRMATPLLMQ)", "values": [{"measurement": "Cell surface CLIP upon DM co-expression", "setting": "DQ2-8 [8]; 293T DQ2-8+Ii+DM, CerCLIP.1 mAb, flow cytometry, 3 independent experiments", "result": "retain high levels of cell surface CLIP"}, {"measurement": "Cell surface CLIP level, no DM", "setting": "DQ2-8 [8]; 293T DQ2-8+Ii, absence of DM, CerCLIP.1 mAb, flow cytometry, MFI", "result": "high"}, {"measurement": "Reduction in cell surface CLIP by DM", "setting": "DQ2-8 [8]; 293T cells co-expressing DM with DQ2-8", "result": "little or no reduction in CLIP levels"}, {"measurement": "DM editing of CLIP in T2 cells", "setting": "DQ alleles in T2 cells", "result": "consistent with those obtained with 293T cells"}, {"measurement": "Cell surface CLIP level, no DM", "setting": "DQ1 [9]", "result": "no detectable CLIP peptide"}, {"measurement": "CLIP peptides eluted, no DM", "setting": "DQ molecules; 293T DQ+Ii without DM, all DQ alleles, 2 independent experiments", "result": "prominently presented by all DQ alleles"}, {"measurement": "Cell surface CLIP upon DM co-expression", "setting": "DQ6 [10]; 293T DQ6+Ii+DM, 3 independent experiments", "result": "complete loss of cell surface CLIP"}, {"measurement": "Cell surface CLIP level, no DM", "setting": "DQ6 [10]; 293T DQ6+Ii, absence of DM, MFI", "result": "high"}, {"measurement": "Cell surface CLIP upon DM co-expression", "setting": "DQ8-2 [11]; 293T DQ8-2+Ii+DM, CerCLIP.1 mAb, flow cytometry, 3 independent experiments", "result": "retain high levels of cell surface CLIP"}, {"measurement": "Cell surface CLIP level, no DM", "setting": "DQ8-2 [11]; 293T DQ8-2+Ii, absence of DM, CerCLIP.1 mAb, flow cytometry, MFI", "result": "high"}, {"measurement": "DM editing resistance relative to DQ8 and DQ2-8", "setting": "DQ8-2 [11]; 293T, DQ8-2 trans-dimer", "result": "less striking"}, {"measurement": "CLIP in peptide eluate, with DM", "setting": "DQ6 [12]", "result": "not detected"}, {"measurement": "Cell surface CLIP upon DM co-expression", "setting": "DQ8 [7]; 293T DQ8+Ii+DM, CerCLIP.1 mAb, flow cytometry, 3 independent experiments", "result": "retain high levels of cell surface CLIP"}, {"measurement": "Cell surface CLIP level, no DM", "setting": "DQ8 [7]; 293T DQ8+Ii, absence of DM, CerCLIP.1 mAb, flow cytometry, MFI", "result": "high"}, {"measurement": "Reduction in cell surface CLIP by DM", "setting": "DQ8 [7]; 293T cells co-expressing DM with DQ8", "result": "little or no reduction in CLIP levels"}, {"measurement": "DM editing of CLIP upon DM co-expression", "setting": "DQ2 [13]; 293T DQ2+Ii+DM, CerCLIP.1 mAb, flow cytometry, 3 independent experiments", "result": "relatively resistant to DM editing"}, {"measurement": "Cell surface CLIP level, no DM", "setting": "DQ2 [13]; 293T DQ2+Ii, absence of DM, CerCLIP.1 mAb, flow cytometry, MFI", "result": "high"}, {"measurement": "DM editing resistance relative to DQ8 and DQ2-8", "setting": "DQ2 [13]; 293T, DQ2", "result": "less striking"}]}, {"molecule": "B1", "values": [{"measurement": "intrinsic half-life of the complex", "setting": "[14]", "result": 58, "unit": "h"}, {"measurement": "intrinsic half-life of the complex", "setting": "[15]", "result": 7, "unit": "h"}]}]}
